Data on 30 sequences can be found in the array DNA melting data of Ke et al. (doi:10.1101/2024.01.08.574731).

Series [1] in a line: melting temperature; fluorescence melt of hairpins on a sequencing array, two-state fit, raised by 9.35 °C to match UV melts. The settings on record: sodium 0.088 M. The procedure, abridged: (§1)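 With Cy3 and quencher oligos annealed, library hairpins on a sequenced MiSeq flow cell were imaged for Cy3 fluorescence in 50 mM Na-HEPES pH 8.0, 25 mM NaCl, in 2.5 °C steps up to 60 °C. Melting temperature and folding enthalpy were derived from bootstrapped two-state fits of signals normalised to pre-quench Cy3 and to control constructs. Four replicates were combined by inverse variance, with fitted temperatures raised by 9.35 °C to match UV melts.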

A short description of series [2]: folding enthalpy; higher = less favourable; fluorescence melt of hairpins on a sequencing array, two-state fit. The settings on record: sodium 0.088 M. The procedure, abridged: as §1

On to GCTATGCGAAAGCAAAGC (((.(((....))).))), for which the Tm in series [1] is 51.6 °C. In series [2], the folding enthalpy was -151 kJ/mol.

For GCTATGCGAAAGCACAGC (((.(((....))).))), in series [1], the Tm stood at 48.7 °C. Moreover, the folding enthalpy in series [2] was -166 kJ/mol.

In the case of GCTATGCGAAAGCATCGC ((.((((....)))).)), the Tm in series [1] came out at 55.3 °C. In series [2], the folding enthalpy is -94.1 kJ/mol.

Take GCTATGCGAAAGCCTTGC ((.(.((....)).).)): the Tm in series [1] is 30 °C. For the same sequence, the folding enthalpy in series [2] is -53 kJ/mol.

As for GCTATGCGAAAGCGCAGC (((..((....))..))), in series [1], the Tm stood at 36.8 °C. Besides, the folding enthalpy in series [2] is -75.4 kJ/mol.

In the case of GCTATGGCGAAAGCCAGC (((..(((....)))))), the Tm in series [1] turned out to be 42.6 °C. Besides, the folding enthalpy in series [2] is -46.7 kJ/mol.

With GCTATGGGAAACCATAAC (.(((((....))))).), the Tm in series [1] was 28.7 °C. The folding enthalpy in series [2] was -53.4 kJ/mol.

On to GCTATGGGAAACCGTAGC ((((.((....)).)))), for which, in series [1], the Tm amounted to 51.9 °C. Also, the folding enthalpy in series [2] is -185 kJ/mol.

Consider GCTATGGGAAACTGTAGC ((((..(....)..)))), for which the Tm in series [1] was 36 °C. The folding enthalpy in series [2] is -105 kJ/mol.

In the case of GCTATTGAAAAATAGC ((((((....)))))), in series [1], the Tm was 49.5 °C. For the same sequence, in series [2], the folding enthalpy was -131 kJ/mol.

Consider GCTATTGCGAAAGCAAGC (((..(((....)))))), for which, in series [1], the Tm amounted to 42.2 °C. In series [2], the folding enthalpy was -42.6 kJ/mol.

For GCTCAACCGAAAGGTAGC (((..(((....)))))), in series [1], the Tm was 39.4 °C. In addition, the folding enthalpy in series [2] is -77.1 kJ/mol.

GCTCAACGAAAGTTCAGC (((.(((....))).))): the Tm in series [1] was determined as 37.6 °C. For the same sequence, the folding enthalpy in series [2] was -98.6 kJ/mol.

With GCTCAAGGAAACTTGAGC (((((((....))))))), in series [1], the Tm came to 64.4 °C. For the same sequence, in series [2], the folding enthalpy was -194 kJ/mol.

With GCTCAAGGAAACTTGGGC ((.((((....)))).)), in series [1], the Tm amounted to 50 °C. Moreover, the folding enthalpy in series [2] is -156 kJ/mol.

On to GCTCACCGAAAGGTCAGC (((.(((....))).))), for which, in series [1], the Tm is 44.2 °C. Also, in series [2], the folding enthalpy is -110 kJ/mol.

Consider GCTCACCGAAAGGTTAGC (((.(((....))).))), for which, in series [1], the Tm is 49.9 °C. In addition, the folding enthalpy in series [2] was -130 kJ/mol.

On to GCTCACGAAAGTGAGAGC ((((((....)))..))), for which the Tm in series [1] came to 59 °C. Besides, the folding enthalpy in series [2] was -57.2 kJ/mol.

Turning to GCTCACGAAAGTGCAAGC ((((((....)))..))), the Tm in series [1] was 39.4 °C. Further, the folding enthalpy in series [2] was -73 kJ/mol.

In the case of GCTCACGAAAGTGCCAGC ((((((....)))..))), the Tm in series [1] amounted to 33.5 °C. For the same sequence, the folding enthalpy in series [2] is -54.8 kJ/mol.

As to GCTCACGAAAGTGCGAGC ((((((....)))..))), in series [1], the Tm came to 38.7 °C. Further, the folding enthalpy in series [2] is -82.7 kJ/mol.

Consider GCTCACGAAAGTGGAGC ((((((....))).))), for which, in series [1], the Tm turned out to be 59 °C. In addition, in series [2], the folding enthalpy is -115 kJ/mol.

Consider GCTCACGGAAACACGAGC ((((..(....)..)))), for which the Tm in series [1] was found to be 34 °C. Moreover, the folding enthalpy in series [2] was -108 kJ/mol.

Take GCTCACGGAAACGTAAGC (((.(((....))).))): in series [1], the Tm came out at 41.8 °C. Moreover, the folding enthalpy in series [2] is -114 kJ/mol.

In the case of GCTCAGCGAAAGCACAGC (((..((....))..))), the Tm in series [1] is 39.7 °C. The folding enthalpy in series [2] was -62.2 kJ/mol.

For the sequence GCTCAGCGAAAGCAGTGC ((.(.((....)).).)), the Tm in series [1] was 44.4 °C. In addition, the folding enthalpy in series [2] is -55.1 kJ/mol.

With GCTCAGCGAAAGCCGCGC ((.(.((....)).).)), in series [1], the Tm came to 42 °C. In addition, in series [2], the folding enthalpy is -74.6 kJ/mol.

With GCTCAGCGAAAGCCGGGC ((.(.((....)).).)), in series [1], the Tm was 45.4 °C. Further, in series [2], the folding enthalpy is -71.5 kJ/mol.

As for GCTCAGCGAAAGCTAGC (((.(((....)))))), the Tm in series [1] worked out at 49.4 °C. Besides, the folding enthalpy in series [2] was -83.5 kJ/mol.

On to GCTCAGCGAAAGCTCAGC (((.(((....))).))), for which, in series [1], the Tm came to 44.7 °C. Moreover, the folding enthalpy in series [2] is -62.8 kJ/mol.
